Drawing on the array DNA melting data of Ke et al. (doi:10.1101/2024.01.08.574731), this text covers folding enthalpy and Tm for 38 sequences.

Series [1] in a line: folding enthalpy; higher = less favourable; fluorescence melt of hairpins on a sequencing array, two-state fit. To be noted: sodium 0.088 M. The method in brief:
(§1)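 To match UV melts, fitted temperatures were raised by 9.35 °C. These fits were bootstrapped two-state models that gave melting temperature and folding enthalpy, combined by inverse variance over four replicates. The input was normalised Cy3 fluorescence of library hairpins with annealed Cy3 and quencher oligos on a sequenced MiSeq flow cell, imaged in 50 mM Na-HEPES pH 8.0, 25 mM NaCl in 2.5 °C steps up to 60 °C.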

A short description of series [2]: melting temperature; fluorescence melt of hairpins on a sequencing array, two-state fit, raised by 9.35 °C to match UV melts. To be noted: sodium 0.088 M. The method in brief:
as §1

As for GATCCTAATGAGGATC ((((((....)))))), the folding enthalpy in series [1] was -34.1 kcal/mol. In addition, the Tm in series [2] was 50.5 °C.
On the same counts, the results for GATCCTACAAAGGATC ((((((....)))))) are -36.3 kcal/mol and 49.5 °C.
On the same counts, the results for GATCCTACCAGGATC ((((((...)))))) are -39.6 kcal/mol and 54.9 °C.
On the same counts, the results for GATCCTACGAAGGATC ((((((....)))))) are -35.9 kcal/mol and 50.3 °C.
With GATCCTACGCAGGATC ((((((....)))))), the folding enthalpy in series [1] was -35 kcal/mol. The Tm in series [2] was determined as 51.1 °C.
Turning to GATCCTACGGAGGATC ((((((....)))))), the folding enthalpy in series [1] was -35 kcal/mol. Moreover, the Tm in series [2] came to 50.9 °C.
For the sequence GATCCTACTCAGGATC ((((((....)))))), the folding enthalpy in series [1] was -32.3 kcal/mol. The Tm in series [2] was found to be 52 °C.
On the same counts, the results for GATCCTAGATAGGATC ((((((....)))))) are -36.1 kcal/mol and 50.8 °C.
On the same counts, the results for GATCCTATACAGGATC ((((((....)))))) are -38.1 kcal/mol and 52.4 °C.
Consider GATCCTATATAGGATC ((((((....)))))), for which the folding enthalpy in series [1] is -46.7 kcal/mol. In addition, in series [2], the Tm amounted to 52.3 °C.
Take GATCCTATGAAGGATC ((((((....)))))): in series [1], the folding enthalpy was -34 kcal/mol. In series [2], the Tm was found to be 51 °C.
On the same counts, the results for GATCCTATGGAGGATC ((((((....)))))) are -35.2 kcal/mol and 50.6 °C.
On the same counts, the results for GATCCTATTCAGGATC ((((((....)))))) are -44 kcal/mol and 52.6 °C.
Take GATCCTATTTAGGATC ((((((....)))))): the folding enthalpy in series [1] was -40.6 kcal/mol. Further, in series [2], the Tm amounted to 54.4 °C.
On to GATCCTCAAAGGATC ((((((...)))))), for which the folding enthalpy in series [1] is -32.1 kcal/mol. Moreover, the Tm in series [2] came to 50.6 °C.
On the same counts, the results for GATCCTCAACAGGATC ((((((....)))))) are -37.2 kcal/mol and 48.7 °C.
On the same counts, the results for GATCCTCACAGGATC ((((((...)))))) are -27.2 kcal/mol and 54 °C.
As to GATCCTCAGCAGGATC ((((((....)))))), in series [1], the folding enthalpy is -33.2 kcal/mol. The Tm in series [2] came out at 48.8 °C.
On the same counts, the results for GATCCTCATCAGGATC ((((((....)))))) are -37 kcal/mol and 49.7 °C.
On the same counts, the results for GATCCTCCATAGGATC ((((((....)))))) are -33.5 kcal/mol and 51.1 °C.
For GATCCTCCTAGGATC ((((((...)))))), the folding enthalpy in series [1] was -39.2 kcal/mol. In series [2], the Tm was 54 °C.
On the same counts, the results for GATCCTCCTTAGGATC ((((((....)))))) are -36.8 kcal/mol and 50.9 °C.
On to GATCCTCGAAAGGATC ((((((....)))))), for which the folding enthalpy in series [1] was -37.2 kcal/mol. In addition, the Tm in series [2] was 50.4 °C.
Regarding GATCCTCGAGAGGATC ((((((....)))))), in series [1], the folding enthalpy is -42.7 kcal/mol. Besides, the Tm in series [2] is 56.8 °C.
GATCCTCGCGAGGATC ((((((....)))))): in series [1], the folding enthalpy was -43.4 kcal/mol. Also, in series [2], the Tm turned out to be 60.4 °C.
On to GATCCTCGGTAGGATC ((((((....)))))), for which, in series [1], the folding enthalpy is -26.9 kcal/mol. Further, the Tm in series [2] amounted to 50.9 °C.
On the same counts, the results for GATCCTCGTAAGGATC ((((((....)))))) are -35.3 kcal/mol and 54.5 °C.
As for GATCCTCGTGAGGATC ((((((....)))))), the folding enthalpy in series [1] is -36.6 kcal/mol. In addition, in series [2], the Tm came out at 61.5 °C.
As to GATCCTCTATAGGATC ((((((....)))))), the folding enthalpy in series [1] was -40.8 kcal/mol. In addition, in series [2], the Tm was 51.9 °C.
On the same counts, the results for GATCCTCTGTAGGATC ((((((....)))))) are -36.2 kcal/mol and 51.8 °C.
For the sequence GATCCTCTTTAGGATC ((((((....)))))), the folding enthalpy in series [1] was -46.6 kcal/mol. In addition, the Tm in series [2] turned out to be 52 °C.
On the same counts, the results for GATCCTGAGTAGGATC ((((((....)))))) are -37.9 kcal/mol and 50.9 °C.
Turning to GATCCTGATTAGGATC ((((((....)))))), the folding enthalpy in series [1] was -40.4 kcal/mol. In addition, the Tm in series [2] is 51.3 °C.
Regarding GATCCTGCTAGGATC ((((((...)))))), in series [1], the folding enthalpy was -34 kcal/mol. Besides, the Tm in series [2] was found to be 54.8 °C.
For the sequence GATCCTGGAAACAGGATC (((((((....))))))), the folding enthalpy in series [1] was -44.4 kcal/mol. The Tm in series [2] came to 61.7 °C.
On the same counts, the results for GATCCTGGAAACAGGGTC ((.((((....)))).)) are -32.9 kcal/mol and 50.8 °C.
Regarding GATCCTGGCCAGGATC ((((((....)))))), the folding enthalpy in series [1] was -47.6 kcal/mol. For the same sequence, the Tm in series [2] was determined as 61.3 °C.
On the same counts, the results for GATCCTGGCTAGGATC ((((((....)))))) are -38.3 kcal/mol and 57.5 °C.
